Reference: ChEMBL document CHEMBL1154778, “Synthesis and biological evaluation of C-5 methyl substituted 4-arylthio and 4-aryloxy-3-Iodopyridin-2(1H)-one type anti-HIV agents” (J Med Chem, 2009)

Tests used:
[1] = tested on: Human immunodeficiency virus 1; assay: Antiviral activity against HIV-1 LAI harboring wild type reverse transcriptase infected in human MT4 cells after 5 days by MTT assay; type: functional, organism-based; conditions: Human immunodeficiency virus 1, LAI, MT4, 120 h
How it was run: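 MT4 cells were kept in RPMI 1640 with 10% fetal calf serum and antibiotics at 37 °C, 5% CO2. A range of compound concentrations was incubated with HIV-1 LAI at 200 CCID50/well and 30000 MT4 cells/well for 5 days at 37 °C. Cell viability was read by MTT, and IC50 was the concentration giving 50% infection versus the drug-free control.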

[2] = Selectivity index, ratio of CC50 for human MT4 cells to IC50 for HIV-1 LAI harboring wild type reverse transcriptase infected in human MT4 cells; type: functional
How it was run: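 Cytotoxicity was measured in mock-infected MT4 cultures (30000 cells/well) given the same compound concentration range, run in parallel with the infected cultures for 5 days at 37 °C, 5% CO2, with MTT viability. CC50 was the concentration reducing viability by 50% versus the drug-free control. SI was CC50 divided by IC50 against HIV-1 LAI.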

[3] = tested on: Human immunodeficiency virus 1; assay: Antiviral activity against HIV1 HXB2 harboring K103N mutant reverse transcriptase infected in human MT4 cells after 5 days by MTT assay; type: functional, organism-based; conditions: Human immunodeficiency virus 1, HXB2, MT4, 120 h
How it was run: (§1)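 Mutant viruses were made by recombining the mutant PR-RT sequence into a PR-RT-deleted HIV-1 HXB2 proviral clone. MT4 cells were grown in RPMI 1640 with 10% FCS and antibiotics. Virus at 200 CCID50/well and 30000 cells/well were incubated with varied compound concentrations for 5 days at 37 °C, 5% CO2. MTT viability gave IC50, the concentration giving 50% infection versus the drug-free control.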

[4] = tested on: Human immunodeficiency virus 1; assay: Antiviral activity against HIV1 HXB2 harboring Y181C mutant reverse transcriptase infected in human MT4 cells after 5 days by MTT assay; type: functional, organism-based; conditions: Human immunodeficiency virus 1, HXB2, MT4, 120 h; how it was run: as §1
[5] = tested on: Human immunodeficiency virus 1; assay: Antiviral activity against HIV1 HXB2 harboring Y188L mutant reverse transcriptase infected in human MT4 cells after 5 days by MTT assay; type: functional, organism-based; conditions: Human immunodeficiency virus 1, HXB2, MT4, 120 h; how it was run: as §1

| Structure (SMILES) | IC50 [1] [nM] | Ratio CC50/IC50 [2] | IC50 [3] [nM] | IC50 [4] [nM] | IC50 [5] [nM] |
| --- | --- | --- | --- | --- | --- |
| Cc1cc(C)cc(Oc2c(CSCc3cccc(C#N)c3)c(C)[nH]c(=O)c2I)c1 | 3.16 | 19953 | 1.58 | 6.3 | 794 |
| CCOCc1c(C)[nH]c(=O)c(I)c1Sc1cc(C)cc(C)c1 | 1.99 | 50119 | 1.25 | 31.6 | 251 |
| Cc1cc(C)cc(Oc2c(CN3CCCC(C(N)=O)C3)c(C)[nH]c(=O)c2I)c1 (configuration not stated) | 10 | >10000 | – | – | – |
| Cc1cc(C)cc(Oc2c(COCCO)c(C)[nH]c(=O)c2I)c1 | 1.99 | >50119 | 39.8 | 31.6 | 501 |
| CCOCc1c(C)[nH]c(=O)c(I)c1Oc1cc(C)cc(C)c1 | 0.63 | >158489 | 6.3 | 6.3 | 125 |
| COCCOCc1c(C)[nH]c(=O)c(I)c1Oc1cc(C)cc(C)c1 | 1.58 | >63096 | 50.1 | 10 | 158 |
| Cc1cc(C)cc(Oc2c(CSCc3cccs3)c(C)[nH]c(=O)c2I)c1 | 2.51 | >39811 | 1 | 19.9 | 39.8 |
| Cc1cc(C)cc(Oc2c(Cn3ncc4ccccc43)c(C)[nH]c(=O)c2I)c1 | 7.9 | >3981 | – | – | – |
| Cc1cc(C)cc(Oc2c(Cn3ccnn3)c(C)[nH]c(=O)c2I)c1 | 2.51 | >39810 | 7.94 | 31.6 | 79.4 |
| Cc1cc(C)cc(Oc2c(Cn3ccnc3Br)c(C)[nH]c(=O)c2I)c1 | 7.9 | >3981 | – | – | – |
| Cc1cc(C)cc(Sc2c(Cn3ccnc3)c(C)[nH]c(=O)c2I)c1 | 1.25 | 15849 | 0.79 | 7.9 | 50.1 |
| Cc1cc(C)cc(Sc2c(Cn3nc(C)nc3C)c(C)[nH]c(=O)c2I)c1 | 3.16 | >31623 | 31.6 | 39.8 | 158 |
| Cc1cc(C)cc(Sc2c(Cn3cnc(C)n3)c(C)[nH]c(=O)c2I)c1 | 0.79 | >125893 | 1.99 | 15.8 | 100 |
| CNC(=O)CSCc1c(C)[nH]c(=O)c(I)c1Sc1cc(C)cc(C)c1 | 1.58 | >63096 | 3.98 | 39.8 | 794 |
| Cc1cc(C)cc(Sc2c(Cn3ncnc3C)c(C)[nH]c(=O)c2I)c1 | 1.99 | >12589 | 15.8 | 31.6 | 316 |
| CCOC(=O)CC1CN(Cc2c(C)[nH]c(=O)c(I)c2Sc2cc(C)cc(C)c2)CCO1 (configuration not stated) | 2.51 | 25119 | 0.62 | 25.1 | 50 |
| Cc1cc(C)cc(Sc2c(CN(C)CCC#N)c(C)[nH]c(=O)c2I)c1 | 2.51 | >31623 | 6.3 | 63 | 1000 |
| Cc1cc(C)cc(Sc2c(CN3CCN(C(=O)c4ccco4)CC3)c(C)[nH]c(=O)c2I)c1 | 10 | 398 | – | – | – |
| Cc1cc(C)cc(Sc2c(CNC=O)c(C)[nH]c(=O)c2I)c1 | 1.25 | >79433 | 1.25 | 31.6 | 199 |

| Structure (SMILES) | IC50 [1] [nM] | Ratio CC50/IC50 [2] | IC50 [3] [nM] | IC50 [4] [nM] | IC50 [5] [nM] |
| --- | --- | --- | --- | --- | --- |
| Cc1cc(C)cc(Sc2c(Cn3cccc3)c(C)[nH]c(=O)c2I)c1 | 2.51 | 19953 | 1 | 31.6 | 158 |
| Cc1cc(C)cc(Sc2c(Cn3nc(-c4ccco4)nc3C)c(C)[nH]c(=O)c2I)c1 | 1.99 | >50119 | 12.5 | 31.6 | 31.6 |
| Cc1cc(C)cc(Sc2c(CSCCc3cnccn3)c(C)[nH]c(=O)c2I)c1 | 1.99 | >39811 | 5.01 | 31.6 | 199 |
| COCC1CN(Cc2c(C)[nH]c(=O)c(I)c2Sc2cc(C)cc(C)c2)CCO1 (configuration not stated) | 1.25 | >50119 | 1 | 25.1 | 125 |
| Cc1cc(C)cc(Sc2c(CN3CCOC(CCO)C3)c(C)[nH]c(=O)c2I)c1 (configuration not stated) | 1.58 | 31623 | 1.58 | 31.6 | 199 |
| Cc1cc(C)cc(Sc2c(Cn3cccc3C#N)c(C)[nH]c(=O)c2I)c1 | 1 | >31623 | – | – | – |
| Cc1cc(C)cc(Sc2c(Cn3cnc(C)c3C#N)c(C)[nH]c(=O)c2I)c1 | 1.25 | >79433 | 1.25 | 31.6 | 100 |
| Cc1cc(C)cc(Sc2c(CN3CCOCC3)c(C)[nH]c(=O)c2I)c1 | 1.25 | 7943 | 1.25 | 31.6 | 158 |
| Cc1cc(C)cc(Sc2c(CN3CCOC(CC#N)C3)c(C)[nH]c(=O)c2I)c1 (configuration not stated) | 1.58 | 25119 | 1 | 25.1 | 100 |
| CCOC(=O)CSCc1c(C)[nH]c(=O)c(I)c1Oc1cc(C)cc(C)c1 | 10 | >10000 | – | – | – |
| CNC(=O)CSCc1c(C)[nH]c(=O)c(I)c1Oc1cc(C)cc(C)c1 | 1.58 | >60096 | 3.98 | 19.9 | 158 |
| Cc1cc(C)cc(Oc2c(Cn3cncn3)c(C)[nH]c(=O)c2I)c1 | 1.99 | >50118 | 3.98 | 10 | 100 |
| Cc1cc(C)cc(Sc2c(CN)c(C)[nH]c(=O)c2I)c1 | 19.9 | – | 158 | 794 | > 10000 |
| Cc1cc(C)cc(Sc2c(Cn3ccnc3C#N)c(C)[nH]c(=O)c2I)c1 | 1 | >31623 | – | – | – |
| Cc1cc(C)cc(Sc2c(Cn3cncn3)c(C)[nH]c(=O)c2I)c1 | 1 | >25119 | 1 | 7.94 | 125 |
| CCSCc1c(C)[nH]c(=O)c(I)c1Sc1cc(C)cc(C)c1 | 3.16 | >15849 | 5.01 | 31.6 | 630 |
| Cc1cc(C)cc(Sc2c(Cn3ccnn3)c(C)[nH]c(=O)c2I)c1 | 1.99 | >50119 | 1 | 10 | 50.1 |
| Cc1cc(C)cc(Sc2c(CN3CCOC(CN(C)C)C3)c(C)[nH]c(=O)c2I)c1 (configuration not stated) | 5.01 | >5012 | – | 158 | 1000 |
